We go through nine molecules from ChEMBL document CHEMBL4251735, “New Hybrids Derived from Podophyllic Aldehyde and Diterpenylhydroquinones with Selectivity toward Osteosarcoma Cells” (ACS Med Chem Lett, 2018).

Activity calls are given as the source filed them. The rule behind the calls is not given here.

A word on the IC50: it is the concentration at which inhibition is half-maximal.

Assay [1] has as its system MCF7. The assay is described as follows: Cytotoxicity against human MCF7 cells after 72 hrs by MTT assay. The conditions noted are these: for IC50: MCF7, 72 h. It counts as functional, cell-based. In outline:
(§1)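 MTT viability assay after 72 h incubation; IC50 reported as mean ± error from viability curves.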

The test system of assay [2] is MG-63. Nature of the assay: Cytotoxicity against human MG63 cells after 72 hrs by MTT assay. The format is functional, cell-based. As to conditions: for IC50: MG-63, 72 h. In outline:
as §1
Background: Tetrazolium dyes change colour on reduction, which living cells bring about.

Assay [3] concerns HT-29. Nature of the assay: Cytotoxicity against human HT-29 cells after 72 hrs by MTT assay. The format is functional, cell-based. As to conditions: for IC50: HT-29, 72 h. The method, boiled down:
as §1

The test system of assay [4] is MG-63. Nature of the assay: Cell cycle arrest in human MG63 cells assessed as reduction in accumulation at G0/G1-phase at 1 uM after 24 hrs by propidium iodide staining based flow cytometric analysis relative to control. Details: scale not given: the % may be the effect or the level left. The format is functional. The method, boiled down:
(§2)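 MG-63 osteosarcoma cells exposed to test agent at 1 µM for 24 h, with a DMSO vehicle control (<0.001%). DNA content was measured by fluorescence flow cytometry, and cells were assigned to G0/G1, S and G2/M phases as percentage of the population. Significance versus control was tested at p < 0.001.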
A general note: Flow cytometry measures light scatter and fluorescence of single cells or particles in a stream.

The test system of assay [5] is HT-29. The assay is described as follows: Cytotoxicity against human HT-29 cells after 24 hrs by annexin-V-FITC/propidium iodide staining based flow cytometric method. The format is functional, cell-based. As to conditions: HT-29, 24 h. In outline:
(§3)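 Flow cytometric cytotoxicity measured after 24 h exposure; IC50 derived. Viability was also plotted against drug concentrations from 0.1 to 100 µM over 24 h in HT-29, MCF-7 and MG-63.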

Assay [6] concerns MG-63. The assay is described as follows: Induction of apoptosis in human MG63 cells assessed as viable cells at 1 uM after 24 hrs by annexin-V-FITC/propidium iodide staining based flow cytometric analysis (reference value: 89.58%). As to conditions: MG-63, 24 h, read-out: Activity. It counts as functional.
In assay [7] the test system is MG-63. The assay is described as follows: Cytotoxicity against human MG63 cells after 24 hrs by annexin-V-FITC/propidium iodide staining based flow cytometric method. The format is functional, cell-based. As to conditions: MG-63, 24 h. The method, boiled down:
as §3

Assay [8] deals with MCF7. The assay is described as follows: Cytotoxicity against human MCF7 cells after 24 hrs by annexin-V-FITC/propidium iodide staining based flow cytometric method. It counts as functional, cell-based. The conditions noted are these: MCF7, 24 h. The method, boiled down:
as §3

Assay [9] concerns MG-63. Nature of the assay: Cell cycle arrest in human MG63 cells assessed as reduction in accumulation at S-phase at 1 uM after 24 hrs by propidium iodide staining based flow cytometric analysis relative to control. Details: scale not given: the % may be the effect or the level left. It counts as functional. The method, boiled down:
as §2

Assay [10] relates to MG-63. The assay is described as follows: Cell cycle arrest in human MG63 cells assessed as increase in accumulation at G2/M phase at 1 uM after 24 hrs by propidium iodide staining based flow cytometric analysis relative to control. It counts as functional. The method, boiled down:
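MG-63 cells incubated 24 h with compound at 1 µM alongside vehicle control (DMSO, <0.001%); DNA content measured by fluorescence flow cytometry, giving percentages of cells in G0/G1, S and G2/M; significance versus control tested at p < 0.001.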

In assay [11] the test system is MG-63. Nature of the assay: Induction of apoptosis in human MG63 cells assessed as total apoptotic cells at 1 uM after 24 hrs by annexin-V-FITC/propidium iodide staining based flow cytometric analysis (reference value: 10.42%). It counts as functional.
Assay [12] concerns MG-63. Nature of the assay: Induction of apoptosis in human MG63 cells assessed as increase in early apoptotic cells at 1 uM after 24 hrs by annexin-V-FITC/propidium iodide staining based flow cytometric analysis. The format is functional, cell-based. The method, boiled down: (§4)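 Apoptosis was assessed in MG-63 cells treated for 24 h at 1 µM, alongside a DMSO vehicle control (<0.001%). Cells were stained with annexin V and PI and analysed by flow cytometry. Populations were classed as early apoptotic (annexin+/PI-), late apoptotic/dead (annexin+/PI+) or living (annexin-/PI-). Total annexin+ percentage and the PI-/PI+ ratio were reported.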

The test system of assay [13] is MG-63. The assay is described as follows: Induction of apoptosis in human MG63 cells assessed as increase in late apoptotic cells at 1 uM after 24 hrs by annexin-V-FITC/propidium iodide staining based flow cytometric analysis. The format is functional, cell-based. In outline: as §4

Turning to `C=C1CCC2[C@](C)(CCC[C@]2(C)C(=O)OCCCCCCBr)[C@H]1CCc1ccc2c(OC(C)=O)ccc(OC(C)=O)c2c1` (stereo partly drawn), the result in [1], in assay [2] and in [3] was Active.

`C=C1CCC2[C@](C)(CCC[C@]2(C)C(=O)OCc2ccc(CBr)cc2)[C@H]1CCc1ccc2c(OC(C)=O)ccc(OC(C)=O)c2c1` (stereo partly drawn): the outcome in assay [1], in assay [2] and in assay [3] was Active.

As to `C=C1CCC2[C@](C)(CCC[C@]2(C)C(=O)OCc2ccc(COC(=O)[C@@H]3C(C=O)=Cc4cc5c(cc4[C@H]3c3cc(OC)c(OC)c(OC)c3)OCO5)cc2)[C@H]1CCc1ccc2c(OC(C)=O)ccc(OC(C)=O)c2c1` (stereo partly drawn), the Activity amounted to 100% in [4], 100% in assay [9] and 89.96% in assay [11]. Further, the IC50 in assay [5] is more than 100000 nM; in assay [1], 1030 nM; in [7] it was 500 nM; in [8], more than 100000 nM; in assay [2], 150 nM; in assay [3] it was 1440 nM. Further, the viability at 1 µM in assay [6] is 10%. Further, the “fold change (FC)” value in [10] was found to be 5. The result in [12] and in assay [13] was Active.

Consider `C=C1CCC2[C@](C)(CCC[C@]2(C)C(=O)OCCCBr)[C@H]1CCc1ccc2c(OC(C)=O)ccc(OC(C)=O)c2c1` (stereo partly drawn), for which the result in assay [1], in assay [2] and in assay [3] was Active.

Consider `C=C1CCC2[C@](C)(CCC[C@]2(C)C(=O)OCCCOC(=O)[C@@H]2C(C=O)=Cc3cc4c(cc3[C@H]2c2cc(OC)c(OC)c(OC)c2)OCO4)[C@H]1CCc1ccc2c(OC(C)=O)ccc(OC(C)=O)c2c1` (stereo partly drawn), for which the IC50 is more than 100000 nM in [5]; 2210 nM in assay [1]; 58200 nM in [7]; more than 100000 nM in assay [8]; 2230 nM in assay [2]; 1510 nM in assay [3]. Also, the viability at 1 µM in assay [6] came to 75%. Also, the result in assay [10] was Active. In addition, in assay [11], the Activity stood at 25.03%.

For `C=C1CCC2[C@](C)(CCC[C@]2(C)C(=O)OC)[C@H]1CCc1ccc2c(OC(C)=O)ccc(OC(C)=O)c2c1` (stereo partly drawn), the IC50 in assay [5] is 5650 nM; in assay [1], 15 nM; in [7], 1160 nM; in [8] it was 29900 nM; in assay [2], 410 nM; in assay [3] it was 18 nM. In addition, in assay [10], the outcome was Active.

On to `COC(=O)[C@@H]1C(C=O)=Cc2cc3c(cc2[C@H]1c1cc(OC)c(OC)c(OC)c1)OCO3` [PODOPHYLLIC ALDEHYDE], for which the Activity in assay [4] stood at 100%; in assay [9], 100%; in [11] it was 48.08%. The IC50 in [5] is more than 100000 nM; in assay [1], 480 nM; in assay [7], 1230 nM; in [8] it was more than 100000 nM; in assay [2] it was 60 nM; in [3] it was 29 nM. Further, the viability at 1 µM in [6] came out at 51.9%. Also, the result in assay [10], in [12] and in [13] was Active.

In the case of `C=C1CCC2[C@](C)(CCC[C@]2(C)C(=O)OCCCCCCOC(=O)[C@@H]2C(C=O)=Cc3cc4c(cc3[C@H]2c2cc(OC)c(OC)c(OC)c2)OCO4)[C@H]1CCc1ccc2c(OC(C)=O)ccc(OC(C)=O)c2c1` (stereo partly drawn), the half-inhibitory concentration (IC50) was 57600 nM in assay [5]; 1000 nM in assay [1]; 44600 nM in assay [7]; more than 100000 nM in assay [8]; 2060 nM in assay [2]; 1910 nM in assay [3]. The viability at 1 µM in [6] is 88.8%. In addition, in assay [11], the Activity is 11.24%.

Regarding `COc1cc([C@@H]2c3cc4c(cc3[C@H](O)[C@H]3COC(=O)[C@H]23)OCO4)cc(OC)c1OC` [PODOFILOX], the 50% inhibitory concentration (IC50) in [5] is more than 100000 nM; in [1], 28 nM; in assay [7], 18300 nM; in [8] it was more than 100000 nM; in assay [2], 7 nM; in assay [3], 66 nM. In addition, the viability at 1 µM in [6] was 51.4%. Besides, the outcome in [10] was Active. Further, the Activity in assay [11] is listed as 48.56%.
